# TbMetRS inhib – Trypanosoma brucei MetRS inhibition; actives 0.4% (n = 360,000); AID 624268; purified T. brucei MetRS, ATP depletion, Kinase-Glo luminescence; inhibition, % at 11.9 µM;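 active = inhibition above a per-plate cutoff of the control wells' mean inhibition plus 3 SD, cut at about 5.5% in these data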;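 note: 0% = DMSO wells median and 100% = median of wells with control inhibitor compound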
#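 System: purified T. brucei MetRS enzyme / Detection: Kinase-Glo luciferase luminescence reporting remaining unconsumed ATP / Medium: HEPES buffer with MgCl2, KCl, DTT, spermine, BSA, pyrophosphatase / Replication: singlicate, one well per compound / Evaluation: percent inhibition relative to median high and low control wells / Schedule: 2 h aminoacylation at 25 °C after 15 min preincubation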
# 14-3-3 Bad PPI – disrupts binding of bovine 14-3-3 zeta to phospho-Bad peptide | TR-FRET 14-3-3zeta/Dy647-pBad peptide displacement, 1 h | actives 0.71% (n = 220,000) | P63103 | inhibition, % at 21.7 µM;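 active = inhibition above about 70%, limit read from the data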;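 note: 0% = full 14-3-3 plus peptide FRET controls and 100% = background without 14-3-3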
# Target sequence (P63103 whole entry, looked up): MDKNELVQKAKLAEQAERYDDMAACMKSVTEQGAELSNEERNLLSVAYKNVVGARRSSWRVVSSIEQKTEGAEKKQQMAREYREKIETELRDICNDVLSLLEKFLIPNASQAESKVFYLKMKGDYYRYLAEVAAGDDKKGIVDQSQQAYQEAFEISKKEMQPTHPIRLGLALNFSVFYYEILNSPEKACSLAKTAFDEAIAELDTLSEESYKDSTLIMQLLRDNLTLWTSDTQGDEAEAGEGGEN
# eIF4E-4G inh – inhibitors of eIF4E and eIF4G interaction in translation initiation; P63073+Q04637; TR-FRET eIF4E-eIF4GI(517-606) binding, 2 h; inhibition, % at 21.7 µM; actives 0.37% (n = 220,000);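 active = inhibition above about 30%, limit read from the data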;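 note: 0% = full FRET control wells and 100% = background wells lacking eIF4GI fragment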
# p97 ATPase inh – inhibitors of human p97 ATPase; recombinant p97 ATPase, Kinase-Glo ATP luminescence, 3 h; P55072; AID 1481; actives 0.42% (n = 220,000); inhibition, % at 8 µM;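 note: 0% = DMSO vehicle and 100% = wells lacking enzyme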
# p47phox inh – blocks human p47phox regulatory protein of NADPH oxidases. P14598. p47phox/p22phox peptide binding, fluorescence polarization, 2 h. inhibition, % at 24.7 µM. actives 0.53% (n = 220,000). AID 1274;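 active = inhibition above about 30%, limit read from the data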;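 note: 0% = p47phox with labelled peptide and 100% = labelled peptide alone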
# SUMO HTRF inh – blocks human SUMOylation mediated by UBC9; inhibition, % at 35 µM; HTRF SUMOylation assay, SAE1/SAE2 + UBC9, in vitro; P63279; AID 2006; actives 0.36% (n = 290,000); in the data active = inhibition above about 50%, passing the limit was not always enough
# Target sequence (P63279 whole entry, looked up): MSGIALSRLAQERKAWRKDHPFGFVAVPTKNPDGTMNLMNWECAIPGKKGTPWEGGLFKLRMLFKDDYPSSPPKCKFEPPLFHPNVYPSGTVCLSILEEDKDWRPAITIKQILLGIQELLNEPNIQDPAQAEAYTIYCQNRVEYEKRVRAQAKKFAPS
# Tb MetRS conf – Trypanosoma brucei MetRS inhibition confirmed. shares compounds with TbMetRS inhib. T. brucei MetRS enzyme, luminescence (ATP depletion). inhibition, % at 11.9 µM. actives 93% (n = 1,400); in the data active = inhibition above about 7%
# Jurkat cytotox – kills Jurkat cells in T. brucei MetRS counterscreen; shares compounds with TbMetRS inhib; Jurkat cells viability, ATP luminescence; inhibition, % at 8.3 µM; actives 12% (n = 1,400); AID 624413;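 note: 0% = vehicle and 100% = reference inhibitor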
# TbMetRS FP orth – T. brucei MetRS inhibition, orthogonal assay. shares compounds with TbMetRS inhib. purified T. brucei MetRS, fluorescence polarization. inhibition, % at 11.9 µM. actives 44% (n = 1,400). AID 651607; in the data active = inhibition above about 17%;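 note: 0% = vehicle wells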
# The depositor's hits bear a star; x = no result given. The list is not random: actives were taken first. Their share in the collection is about 1.6%. Cut-off read from the data, not from the text of the source, unless noted: active = inhibition above about 15%; inactive = the rest.
SMILES,TbMetRS inhib,14-3-3 Bad PPI,eIF4E-4G inh,p97 ATPase inh,p47phox inh,SUMO HTRF inh,Tb MetRS conf,Jurkat cytotox,TbMetRS FP orth
COc1ccc(NC(=O)CN(C)C(=O)c2oc3c(ccc4ccccc43)c2C)cc1,6.4*,x,x,x,x,x,23*,-7,13
N/N=C(/Cc1nc2ccccc2[nH]1)c1ccc([N+](=O)[O-])cc1,6.0*,1,-2,-1,-10,-8,88*,0,66*
CCCN1C(=O)C(NC(C)=O)c2ccccc21 (centres undefined),-1,10,4,1,0,-3,x,x,x
COCCN(C(=O)c1csnn1)C(C(=O)NC1CCCCC1)c1ccc(Cl)cc1 (centres undefined),9.2*,x,x,x,x,0,2,-2,-2
COc1ccc(-n2cnnc2SCC(=O)NC2CCCc3ccccc32)cc1 (centres undefined),-1,11,0,5,-15,-3,x,x,x
COC(=O)c1ccc(Oc2c(C)oc3c(CN4CCN(C)CC4)c(O)ccc3c2=O)cc1,-1,x,x,-7,x,38,x,x,x
CCOc1ccc(CONS(=O)(=O)c2ccc(NC(C)=O)cc2)cc1Cl,42*,-2,3,-5,-11,1,67*,7,57*
COCCNC(=O)C1(C)CCN(C(=O)c2ccc(C(F)(F)F)nc2C)C1 (centres undefined),0,x,x,x,x,x,x,x,x
COc1ccc(-n2nnnc2C2(C)CCC(=O)N2Cc2ccccc2)cc1 (centres undefined),0,x,x,x,x,x,x,x,x
O=C1[C@@H]2Cc3c([nH]c4ccccc34)C(c3ccc([N+](=O)[O-])cc3)N2C(=O)CN1C1CC1 (some centres undefined),9.4*,x,x,x,x,10,20*,9,8
O=C(Nc1ccccc1)C1=C[C@H](c2ccc(Br)cc2)C[C@H](OCc2ccc(CO)cc2)O1,0,-2,1,1,-44,7,x,x,x
O=C(Cn1c(CO)nc2ccccc21)Nc1cc(C(F)(F)F)ccc1N1CCOCC1,14*,-8,5,1,-14,20,26*,-2,4
CN(C)S(=O)(=O)Nc1ccccc1F,-1,2,3,5,-14,1,x,x,x
Cc1cc(NS(=O)(=O)c2ccc(Nc3nc(-c4ccc(C)c(C)c4)cs3)cc2)no1,2,42,8,-11,-33,-14,x,x,x
Cc1ccccc1C(=O)NNC(=O)CSc1nc(-c2ccccc2)cc(=O)[nH]1,0,2,0,-1,-4,0,x,x,x
O=C(Cn1cc(C(=O)c2cccs2)c2ccccc21)NCc1ccc2c(c1)OCO2,21*,5,0,1,-17,5,35*,5,16
CS(=O)(=O)Cc1nc2ccccc2n1CC(=O)Nc1cccc(S(=O)(=O)N2CCCC2)c1,10*,x,x,x,x,x,33*,0,10
O=C(O)CCCCCn1c(O)c(C=C2N=c3ccccc3=N2)sc1=S,8.8*,9,23,5,-27,19,25*,-4,12
Cc1ccccc1NC(=O)COC(=O)CN1C(=O)NC(C)(C)C1=O,0,-2,-5,2,5,24,x,x,x
CCC(CC)N1CCN(C(=O)c2cc(OC)c(OC)c(OC)c2)CC1,-1,x,x,x,x,18,x,x,x
CC(C)(C)c1ccc(C(=O)NCc2nnc(SCC(=O)NC3CCCCC3)o2)cc1,0,x,x,x,x,4,x,x,x
Cc1cccc(C)c1-n1nnnc1C(c1cc2ccccc2o1)N1CCN(C/C=C/c2ccccc2)CC1 (centres undefined),0,x,x,x,x,x,x,x,x
Nc1n[nH]c(N)c1N=Nc1ccc(Cl)cc1Cl,9.7*,-7,-3,-4,0,-2,22*,19*,36*
Fc1ccc2[nH]c3c(NCc4ccccc4)ncnc3c2c1,84*,x,x,x,x,-3,92*,30*,82*
Cc1cc(C)c(S(=O)(=O)c2cccc(Br)c2C)c(Cl)n1,1,x,x,x,x,2,x,x,x
